From ChEMBL document CHEMBL1130177, “6 beta-Propynyl-substituted steroids: mechanism-based enzyme-activated irreversible inhibitors of aromatase” (J Med Chem, 1997) come the findings set out here.

Data set [1] in a line: Selectivity index of Kcat/app Ki(inact). The procedure, abridged:
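Lyophilized human placental microsomes (0.08-0.1 mg/mL protein) were preincubated at 37 °C with varied inhibitor concentrations and 0.1 mM NADPH in 0.1 M phosphate buffer, pH 7.4. Timed aliquots were diluted 10-fold in cold buffer. Residual activity was read as 3H2O release from 0.25 µM [1β-3H]androstenedione with an NADPH-generating system (30 min, 37 °C). Half-life versus 1/[I] (Kitz-Wilson) gave Ki(inact) and kcat. Duplicates.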

A short description of data set [2]: The T1/2 value was obtained from the time point at which each half-time reached 50% of its value at zero time. It is filed as ADME. Put shortly: (§1)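 Inhibitor, various concentrations, preincubated at 37 °C with placental microsomes (0.08-0.1 mg/mL) and NADPH (0.1 mM) in 0.1 M phosphate pH 7.4. Aliquots taken over time, diluted 10-fold in cold buffer, then assayed with 0.25 µM [1β-3H]androstenedione plus NADPH-generating system, 30 min at 37 °C. Half-lives plotted against 1/[I] (Kitz-Wilson); Ki(inact) from X-intercept, T1/2 from Y-intercept; duplicate determinations.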

The target of data set [3] is T1, Aromatase (Homo sapiens, UniProt P11511).
T1 sequence (P11511 whole entry): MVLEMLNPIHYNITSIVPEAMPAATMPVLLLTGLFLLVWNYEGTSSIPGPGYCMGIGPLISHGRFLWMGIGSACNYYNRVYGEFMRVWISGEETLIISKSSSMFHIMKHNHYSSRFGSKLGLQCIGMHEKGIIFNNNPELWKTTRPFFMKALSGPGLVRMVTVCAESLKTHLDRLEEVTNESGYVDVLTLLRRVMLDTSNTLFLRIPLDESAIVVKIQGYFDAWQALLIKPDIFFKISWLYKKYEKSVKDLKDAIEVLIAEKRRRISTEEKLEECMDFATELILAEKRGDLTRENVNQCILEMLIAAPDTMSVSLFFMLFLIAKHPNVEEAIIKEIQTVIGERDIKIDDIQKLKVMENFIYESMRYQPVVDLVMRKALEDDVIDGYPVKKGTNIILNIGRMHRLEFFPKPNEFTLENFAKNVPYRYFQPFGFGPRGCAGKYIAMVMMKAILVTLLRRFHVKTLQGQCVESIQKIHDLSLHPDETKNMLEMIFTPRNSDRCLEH
The data set can be described thus: Inhibition of human placental microsome Cytochrome P450 19A1. Put shortly:
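Tritiated-water release assay in 0.1 M phosphate pH 7.4. Lyophilized human placental microsomes (0.25 mg) with 0.25 µM [1β-3H]androstenedione, glucose 6-phosphate 5.3 mM, NADP 0.6 mM, G6PDH, 1.0 mM EDTA. Inhibitors from 10^-5 to 10^-8 M, added in ethanol. 15 min at 37 °C; CHCl3 extraction, then the aqueous phase counted by scintillation.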

Data set [4] concerns the target T1, Aromatase. Nature of the data set: Binding affinity for human placental microsome Cytochrome P450 19A1 by nonlinear regression analysis. Conditions: read-out: Ki app. Put shortly: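 Human placental microsomes (0.025-0.03 mg protein) in 1.0 mL 0.1 M phosphate buffer pH 7.4, 37 °C in air, 10 min, initial velocity conditions. [1β-3H]androstenedione diluted with unlabelled androstenedione, 0.005-0.25 µM. Inhibitor at 250, 375 and 500 nM, plus no-inhibitor controls and 0-min blanks. 3H2O release counted; Ki derived by regression analysis; duplicate determinations.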

Data set [5] in a line: Compound was tested for inactivation kinetic values. As to conditions: read-out: Ki app (inact). Put shortly: as §1
A short description of data set [6]: The T1/2 values were obtained from the time point at which each half-time reached 50% of its value at zero time. It is filed as ADME. Put shortly:
as §1

In general, IC50 refers to the midpoint of a concentration-inhibition curve. A lower IC50 goes with greater potency.

In turn, `C#CC[C@@H]1CC2C(CCC3(C)C(=O)CCC23)C2CCC(=O)C=C21` (some centres undefined) registered a Selectivity index in data set [1] of 65. Besides, the T1/2 in data set [2] was 8.9 min. The concentration for half-maximal inhibition (IC50) against Aromatase [3] turned out to be 275 nM. Moreover, the Ki on Aromatase [4] was found to be 47.6 nM. The KI (inactivation) in data set [5] turned out to be 19.8 nM.

Turning to `C#CC[C@@H]1CC2C3CCC(=O)C3(C)CCC2C2(C)CCC(=O)C=C12` (some centres undefined), in data set [1], the Selectivity index is given as 21. The same compound displayed a T1/2 in data set [2] of 7.6 min. Besides, on Aromatase [3], half-maximal inhibition (IC50) was put at 31 nM. Further, the Ki on Aromatase [4] is 10 nM. The KI (inactivation) in data set [5] came to 72.4 nM.

For `C#CC[C@H]1CC2C3CCC(=O)C3(C)CCC2C2(C)CCC(=O)C=C12` (some centres undefined), on Aromatase [3], the IC50 turned out to be 176 nM. Besides, at Aromatase [4], the Ki is 37 nM.

With `C#CC[C@H]1CC2C(CCC3(C)C(=O)CCC23)C2CCC(=O)C=C21` (some centres undefined), inhibition at Aromatase [3] was half-maximal at 187 nM (IC50). For the same compound, at Aromatase [4], the Ki turned out to be 65.8 nM.

In data set [1], `C#CC[C@]12CCC(=O)C=C1CC[C@@H]1[C@@H]2CC[C@]2(C)C(=O)CC[C@@H]12` [PLOMESTANE] came in with a Selectivity index of 24. Besides, the IC50 against Aromatase [3] was found to be 56.2 nM. In addition, the Ki at Aromatase [4] was 15.2 nM. Further, the T1/2 in data set [6] was determined as 8.9 min. The KI (inactivation) in data set [5] amounted to 59.5 nM.
